Assay results as given in ChEMBL document CHEMBL2331368, “Inhibitors of HIV-1 attachment. Part 9: an assessment of oral prodrug approaches to improve the plasma exposure of a tetrazole-containing derivative” (Bioorg Med Chem Lett, 2013).
pEC50: −log10 of the molar value.

Assays:
[1] = tested on: Human immunodeficiency virus 1; test: Antiviral activity against HIV1 JRFL pseudotyped virions infected in HeLa CD4 CCR5 cells after 48 hrs by luciferase assay; type: functional, organism-based; details: Human immunodeficiency virus 1, JRFL, HeLa-CD4/CCR5, 48 h
Outline: (§1)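 EC50s came from a single-cycle infectivity assay with HIV JRFL pseudotyped virus. CC50s were determined by the method described in an earlier report. Values are means of two or more experiments.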

[2] = Plasma concentration in rat at 5 mg/kg, po at 120 mins; type: ADME, organism-based; set-up: dose 5 mg/kg, route oral
Outline: (§2)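 Rats received 5 mg/kg orally in 90% PEG 400/10% EtOH. The parent tetrazole concentration in plasma was measured at 30 and 120 min after dosing. Each value is the average of two rats.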

[3] = Plasma concentration in rat at 5 mg/kg, po at 30 mins; type: ADME, organism-based; set-up: dose 5 mg/kg, route oral; outline: as §2
[4] = Oral bioavailability in rat at 5 mg/kg; type: ADME, organism-based; details: in vivo
Outline: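 Rat pharmacokinetics used 90% PEG 400/10% EtOH as vehicle. The IV dose was 1 mg/kg and the oral dose 5 mg/kg.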

[5] = Cytotoxicity against human HeLa cells by XTT assay; type: cell-based; outline: as §1
[6] = Half life in human liver microsomes assessed in presence of NADPH; type: ADME, Microsome
[7] = tested on: Liver microsomes; test: Prodrug conversion in human liver microsomes assessed as formation of 1-(4-benzoylpiperazin-1-yl)-2-(4-fluoro-7-(2H-tetrazol-5-yl)-1H-indol-3-yl)ethane-1,2-dione in absence of NADPH after 5 mins; type: ADME, Microsome
[8] = tested on: Caco-2; test: Permeability across human Caco2 cells at pH 6.5; type: ADME, cell-based; details: caco-2, pH 6.5
[9] = Permeability across human Caco2 cells assessed as drug recovery at pH 6.5; type: ADME, cell-based; details: caco-2, pH 6.5, read-out: Drug recovery

Row | pEC50 [1] | concentration at 2 h [2] [ng/mL] | concentration at 0.5 h [3] [ng/mL] | bioavailability [4] [%] | half-life [6] [min] | Drug metabolism [7] | permeability [8] | recovery [9] [%] | Compound | CC50 [5] [nM]
1 | 7.47 | 25 | 19 | – | – | – | – | – | O=C(C(=O)N1CCN(C(=O)c2ccccc2)CC1)c1c[nH]c2c(-c3nn[nH]n3)ccc(F)c12 | –
2 | – | – | – | 11 | – | – | – | – | O=C(O)c1c(Cc2ccc(-c3ccccc3-c3nn[nH]n3)cc2)c(C2CC2)nc2ccccc12 | –
3 | – | – | – | 39 | – | – | – | – | CC(C)C(OC(=O)C(C)(C)C)n1nnc(-c2ccccc2-c2ccc(Cc3c(C4CC4)nc4ccccc4c3C(=O)O)cc2)n1 (configuration not stated) | –
4 | 7.70 | 207 | 72 | – | 12 | – | – | – | Cn1nnc(-c2ccc(F)c3c(C(=O)C(=O)N4CCN(C(=O)c5ccccc5)CC4)c[nH]c23)n1 | > 300000
5 | 6.72 | 13 | 60 | – | – | Active | ND(Insoluble) | – | CC(C)(C)C(=O)OCn1nnc(-c2ccc(F)c3c(C(=O)C(=O)N4CCN(C(=O)c5ccccc5)CC4)c[nH]c23)n1 | 228000
6 | 7.22 | 378 | 261 | – | – | Active | – | < 70 | CC(=O)OCn1nnc(-c2ccc(F)c3c(C(=O)C(=O)N4CCN(C(=O)c5ccccc5)CC4)c[nH]c23)n1 | 36000
